Experiments:
[1] = Plasma clearance in RjOrl:Swiss CD-1 mouse at 10 mg/kg, iv administered as single dose measured after 10 mins by LC-MS analysis; format: ADME, organism-based
In short: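 Adult male mice received a single 10 mg/kg intravenous injection. Plasma was sampled at 10, 30 and 120 min after dosing. Samples were prepared and analyzed by LC-MS.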

[2] = Ratio of drug concentration in RjOrl:Swiss CD-1 mouse brain at 10 mg/kg, iv to IC50 for p38alpha MAPK (unknown origin); format: ADME, organism-based; details: in vivo
In short: (§1)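 Adult male mice received a single 10 mg/kg intravenous dose. After the final plasma sample at 2 h, the mice were sacrificed and brains dissected. Brain concentration was measured by LC-MS and related to the in vitro IC50 values for GSK3β and p38α.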

[3] = target: T1, Glycogen synthase kinase-3 beta (Homo sapiens, UniProt P49841); assay: Competitive inhibition of human recombinant full length GSK3beta using YRRAAVPPSPSLSRHSSPHQ(pS)EDEEE as substrate preincubated with enzyme for 10 mins followed by substrate and 25 uM ATP addition measured after 60 mins by ADP-Glo luminescence assay
In short: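 Compounds in serial dilutions were preincubated with kinase for 10 min at rt. Substrate/ATP was then added and the reaction ran 60 min at rt. ADP-Glo reagent 60 min, detection reagent 30 min, then luminescence read (500 ms integration).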
Target sequence in this assay (P49841 whole entry): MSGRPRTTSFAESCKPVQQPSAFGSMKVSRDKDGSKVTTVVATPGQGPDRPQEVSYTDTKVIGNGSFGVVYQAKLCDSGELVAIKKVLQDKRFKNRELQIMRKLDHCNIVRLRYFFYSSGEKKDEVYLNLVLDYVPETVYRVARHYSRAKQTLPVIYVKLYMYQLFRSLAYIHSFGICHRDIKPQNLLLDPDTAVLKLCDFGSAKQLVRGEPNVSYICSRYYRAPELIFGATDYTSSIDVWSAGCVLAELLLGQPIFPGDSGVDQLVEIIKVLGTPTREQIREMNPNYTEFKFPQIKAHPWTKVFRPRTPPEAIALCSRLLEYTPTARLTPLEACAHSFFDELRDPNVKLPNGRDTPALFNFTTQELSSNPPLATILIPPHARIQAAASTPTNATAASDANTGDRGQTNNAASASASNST

[4] = target: Proto-oncogene tyrosine-protein kinase Src (Homo sapiens) (UniProt P12931); assay: Inhibition of human recombinant SRC at 1 uM using Ulight-Poly GAT[EAY(1:1:1)]n as substrate measured after 10 mins in presence of ATP by LANCE assay relative to control
In short: (§2)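 Kinase panel run by an outside provider (Eurofins Cerep) in a LANCE assay, single test concentration of 1 µM, results as percent inhibition.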

[5] = target: Mitogen-activated protein kinase 14 (Homo sapiens, UniProt Q16539); assay: Inhibition of p38alpha MAPK (unknown origin) using ATF-2 as substrate after 1 hr by ELISA
Sequence of Mitogen-activated protein kinase 14 (Q16539 whole entry): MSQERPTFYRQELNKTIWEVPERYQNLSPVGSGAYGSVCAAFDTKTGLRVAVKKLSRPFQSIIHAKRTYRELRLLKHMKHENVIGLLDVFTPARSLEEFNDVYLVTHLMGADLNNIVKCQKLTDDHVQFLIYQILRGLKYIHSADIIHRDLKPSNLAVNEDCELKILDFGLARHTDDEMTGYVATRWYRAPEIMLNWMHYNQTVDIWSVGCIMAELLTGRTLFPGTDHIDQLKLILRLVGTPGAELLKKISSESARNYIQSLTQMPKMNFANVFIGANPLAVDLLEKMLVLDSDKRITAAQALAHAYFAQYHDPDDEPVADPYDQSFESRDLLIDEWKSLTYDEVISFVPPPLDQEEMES

[6] = target: Serine/threonine-protein kinase PAK 2 (Homo sapiens) (UniProt Q13177); assay: Inhibition of human recombinant PAK2 at 1 uM using Ulight-RRRSLLE as substrate measured after 60 mins in presence of ATP by LANCE assay relative to control; in short: as §2
[7] = target: Insulin receptor (Homo sapiens) (UniProt P06213); assay: Inhibition of human recombinant IR at 1 uM using Ulight-Poly GAT[EAY(1:1:1)]n as substrate measured after 10 mins in presence of ATP by LANCE assay relative to control; in short: as §2
Sequence of Insulin receptor (Homo sapiens) (P06213 28-758 limits assumed): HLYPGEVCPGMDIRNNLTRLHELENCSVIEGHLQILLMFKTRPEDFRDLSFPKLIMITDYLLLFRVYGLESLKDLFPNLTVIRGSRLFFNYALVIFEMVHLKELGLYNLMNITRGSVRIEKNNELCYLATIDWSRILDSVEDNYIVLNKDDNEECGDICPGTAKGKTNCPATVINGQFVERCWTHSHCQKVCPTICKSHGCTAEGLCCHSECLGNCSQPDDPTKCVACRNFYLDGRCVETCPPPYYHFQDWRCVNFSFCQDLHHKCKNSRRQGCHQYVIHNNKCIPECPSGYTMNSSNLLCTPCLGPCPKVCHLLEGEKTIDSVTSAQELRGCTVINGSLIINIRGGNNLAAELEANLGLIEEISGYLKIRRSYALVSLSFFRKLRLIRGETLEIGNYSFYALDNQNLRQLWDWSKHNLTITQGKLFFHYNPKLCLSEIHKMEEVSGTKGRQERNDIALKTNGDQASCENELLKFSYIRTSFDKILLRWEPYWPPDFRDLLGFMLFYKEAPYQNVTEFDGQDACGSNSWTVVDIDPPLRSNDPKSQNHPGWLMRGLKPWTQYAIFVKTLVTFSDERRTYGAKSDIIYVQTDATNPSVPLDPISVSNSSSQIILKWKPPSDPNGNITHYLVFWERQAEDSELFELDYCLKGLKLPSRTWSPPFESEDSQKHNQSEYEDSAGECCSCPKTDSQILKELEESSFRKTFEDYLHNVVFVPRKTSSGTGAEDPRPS
Sequence of Insulin receptor (Homo sapiens) (P06213 763-1382 limits assumed): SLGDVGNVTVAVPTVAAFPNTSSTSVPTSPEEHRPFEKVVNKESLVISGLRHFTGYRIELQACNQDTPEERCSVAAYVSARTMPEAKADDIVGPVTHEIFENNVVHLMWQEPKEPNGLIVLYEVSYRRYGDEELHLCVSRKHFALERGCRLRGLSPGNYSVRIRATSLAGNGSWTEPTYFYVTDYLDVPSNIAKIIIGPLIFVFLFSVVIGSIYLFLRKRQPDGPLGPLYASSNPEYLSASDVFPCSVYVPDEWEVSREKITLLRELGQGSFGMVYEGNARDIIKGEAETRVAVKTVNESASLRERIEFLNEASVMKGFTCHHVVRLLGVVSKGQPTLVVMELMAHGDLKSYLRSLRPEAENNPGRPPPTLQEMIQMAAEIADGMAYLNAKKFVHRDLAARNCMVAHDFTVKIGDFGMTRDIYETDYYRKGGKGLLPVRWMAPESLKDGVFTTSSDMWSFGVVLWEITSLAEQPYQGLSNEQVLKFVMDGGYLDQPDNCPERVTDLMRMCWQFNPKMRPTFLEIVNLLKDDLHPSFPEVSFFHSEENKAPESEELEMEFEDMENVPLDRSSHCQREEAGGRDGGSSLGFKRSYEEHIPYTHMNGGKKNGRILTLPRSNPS

[8] = target: Aurora kinase A (Homo sapiens) (UniProt O14965); assay: Inhibition of recombinant human Aurora A at 1 uM using Ulight-RRRSLLE substrate incubated for 15 mins in presence of ATP by LANCE assay relative to control
[9] = target: T1, Glycogen synthase kinase-3 beta; assay: Inhibition of human recombinant GSK3beta at 1 uM using Ulight-CFFKNIVTPRTPPPSQGK-amide as substrate measured after 90 mins in presence of ATP by LANCE assay relative to control; in short: as §2
Target sequence in this assay (P49841 whole entry, looked up): as the sequence (P49841 whole entry) above

[10] = target: Serine/threonine-protein kinase Chk2 (Homo sapiens) (UniProt O96017); assay: Inhibition of human recombinant CHK2 at 1 uM using CREBtide as substrate incubated for 15 mins in presence of ATP by LANCE assay relative to control; in short: as §2
[11] = Ratio of drug concentration in RjOrl:Swiss CD-1 mouse brain at 10 mg/kg, iv to IC50 for human recombinant full length GSK3beta; format: ADME, organism-based; details: in vivo; in short: as §1
[12] = target: Calcium/calmodulin-dependent protein kinase type II subunit alpha (Homo sapiens) (UniProt Q9UQM7); assay: Inhibition of human recombinant CAMKA2A at 1 uM using Ulight-CGSGSGRPRTSSFAEG as substrate measured after 30 mins by LANCE assay relative to control; in short: as §2
[13] = target: RAC-alpha serine/threonine-protein kinase (Homo sapiens) (UniProt P31749); assay: Inhibition of recombinant human AKT1 at 1 uM using CREBtide as substrate measured after 60 mins in presence of ATP by LANCE assay relative to control
[14] = target: High affinity nerve growth factor receptor (Homo sapiens) (UniProt P04629); assay: Inhibition of human recombinant TRKA at 1 uM using Ulight-Poly GAT[EAY(1:1:1)]n as substrate measured after 10 mins in presence of ATP by LANCE assay relative to control; in short: as §2
[15] = target: CYP1A2 (Homo sapiens, UniProt P05177); assay: Inhibition of human recombinant CYP1A2 expressed in baculovirus infected insect cells using 3-cyano-7-ethoxycoumarin as substrate at 10 uM in presence of NADPH by fluorimetric analysis relative to control; format: ADME; details: probe 3-cyano-7-ethoxycoumarin
Sequence of CYP1A2 (P05177 whole entry): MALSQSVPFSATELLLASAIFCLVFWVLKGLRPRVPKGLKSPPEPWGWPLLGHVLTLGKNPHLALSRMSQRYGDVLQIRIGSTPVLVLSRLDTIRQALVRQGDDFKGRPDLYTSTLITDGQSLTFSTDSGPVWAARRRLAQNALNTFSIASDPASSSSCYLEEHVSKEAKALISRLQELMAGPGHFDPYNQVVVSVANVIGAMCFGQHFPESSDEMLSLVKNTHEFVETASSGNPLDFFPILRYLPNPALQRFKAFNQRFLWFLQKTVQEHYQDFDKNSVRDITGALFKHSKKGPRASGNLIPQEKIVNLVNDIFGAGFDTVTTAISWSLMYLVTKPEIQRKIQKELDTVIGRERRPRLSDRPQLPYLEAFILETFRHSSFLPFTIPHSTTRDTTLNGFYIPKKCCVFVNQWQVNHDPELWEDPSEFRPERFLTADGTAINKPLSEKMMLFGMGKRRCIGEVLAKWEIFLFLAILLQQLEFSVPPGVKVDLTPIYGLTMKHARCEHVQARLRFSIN

[16] = target: Serine/threonine-protein kinase Nek2 (Homo sapiens) (UniProt P51955); assay: Inhibition of human recombinant NEK2 at 1 uM using Ulight-FLGFTYVAP as substrate measured after 60 mins in presence of ATP by LANCE assay relative to control; in short: as §2
[17] = Metabolic stability in human liver microsomes assessed as parent compound remaining after 60 mins by LC-MS analysis relative to control; format: ADME, Microsome; details: read-out: Stability
[18] = target: Serine/threonine-protein kinase PLK1 (Homo sapiens) (UniProt P53350); assay: Inhibition of human recombinant PLK1 at 1 uM using Ulight-FLGFTYVAP as substrate measured after 60 mins in presence of ATP by LANCE assay relative to control; in short: as §2
Sequence of Serine/threonine-protein kinase PLK1 (Homo sapiens) (P53350 whole entry): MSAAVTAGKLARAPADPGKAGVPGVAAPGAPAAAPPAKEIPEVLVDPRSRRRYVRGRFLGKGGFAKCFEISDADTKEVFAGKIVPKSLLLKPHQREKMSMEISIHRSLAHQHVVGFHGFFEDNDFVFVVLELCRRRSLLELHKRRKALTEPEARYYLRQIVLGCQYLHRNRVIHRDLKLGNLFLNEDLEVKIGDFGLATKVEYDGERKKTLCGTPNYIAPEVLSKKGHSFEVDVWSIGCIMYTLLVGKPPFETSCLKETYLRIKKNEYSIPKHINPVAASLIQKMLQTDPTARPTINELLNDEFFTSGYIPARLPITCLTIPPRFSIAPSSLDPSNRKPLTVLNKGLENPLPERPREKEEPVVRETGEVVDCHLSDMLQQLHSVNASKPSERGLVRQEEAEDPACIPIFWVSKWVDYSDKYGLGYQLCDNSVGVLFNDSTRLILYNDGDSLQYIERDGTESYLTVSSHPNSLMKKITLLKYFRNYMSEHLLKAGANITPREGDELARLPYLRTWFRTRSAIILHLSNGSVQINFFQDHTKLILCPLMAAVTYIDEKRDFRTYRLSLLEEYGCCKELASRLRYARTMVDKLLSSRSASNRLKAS

[19] = target: Fibroblast growth factor receptor 3 (Homo sapiens) (UniProt P22607); assay: Inhibition of human recombinant FGFR3 at 1 uM using Ulight-CAGAGAIETDKEYYTVKD as substrate measured after 90 mins in presence of ATP by LANCE assay relative to control; in short: as §2
[20] = target: hERG (KCNH2) (Homo sapiens, UniProt Q12809); assay: Inhibition of tracer Red binding to human ERG expressed in membranes at 10 uM after 4 hrs by fluorescence polarization assay relative to control; details: membranes expressing human ERG, probe tracer Red
[21] = target: Hepatocyte growth factor receptor (Homo sapiens) (UniProt P08581); assay: Inhibition of human recombinant MET at 1 uM using Ulight-CAGAGAIETDKEYYTVKD as substrate measured after 60 mins in presence of ATP by LANCE assay relative to control; in short: as §2
Sequence of Hepatocyte growth factor receptor (Homo sapiens) (P08581 whole entry): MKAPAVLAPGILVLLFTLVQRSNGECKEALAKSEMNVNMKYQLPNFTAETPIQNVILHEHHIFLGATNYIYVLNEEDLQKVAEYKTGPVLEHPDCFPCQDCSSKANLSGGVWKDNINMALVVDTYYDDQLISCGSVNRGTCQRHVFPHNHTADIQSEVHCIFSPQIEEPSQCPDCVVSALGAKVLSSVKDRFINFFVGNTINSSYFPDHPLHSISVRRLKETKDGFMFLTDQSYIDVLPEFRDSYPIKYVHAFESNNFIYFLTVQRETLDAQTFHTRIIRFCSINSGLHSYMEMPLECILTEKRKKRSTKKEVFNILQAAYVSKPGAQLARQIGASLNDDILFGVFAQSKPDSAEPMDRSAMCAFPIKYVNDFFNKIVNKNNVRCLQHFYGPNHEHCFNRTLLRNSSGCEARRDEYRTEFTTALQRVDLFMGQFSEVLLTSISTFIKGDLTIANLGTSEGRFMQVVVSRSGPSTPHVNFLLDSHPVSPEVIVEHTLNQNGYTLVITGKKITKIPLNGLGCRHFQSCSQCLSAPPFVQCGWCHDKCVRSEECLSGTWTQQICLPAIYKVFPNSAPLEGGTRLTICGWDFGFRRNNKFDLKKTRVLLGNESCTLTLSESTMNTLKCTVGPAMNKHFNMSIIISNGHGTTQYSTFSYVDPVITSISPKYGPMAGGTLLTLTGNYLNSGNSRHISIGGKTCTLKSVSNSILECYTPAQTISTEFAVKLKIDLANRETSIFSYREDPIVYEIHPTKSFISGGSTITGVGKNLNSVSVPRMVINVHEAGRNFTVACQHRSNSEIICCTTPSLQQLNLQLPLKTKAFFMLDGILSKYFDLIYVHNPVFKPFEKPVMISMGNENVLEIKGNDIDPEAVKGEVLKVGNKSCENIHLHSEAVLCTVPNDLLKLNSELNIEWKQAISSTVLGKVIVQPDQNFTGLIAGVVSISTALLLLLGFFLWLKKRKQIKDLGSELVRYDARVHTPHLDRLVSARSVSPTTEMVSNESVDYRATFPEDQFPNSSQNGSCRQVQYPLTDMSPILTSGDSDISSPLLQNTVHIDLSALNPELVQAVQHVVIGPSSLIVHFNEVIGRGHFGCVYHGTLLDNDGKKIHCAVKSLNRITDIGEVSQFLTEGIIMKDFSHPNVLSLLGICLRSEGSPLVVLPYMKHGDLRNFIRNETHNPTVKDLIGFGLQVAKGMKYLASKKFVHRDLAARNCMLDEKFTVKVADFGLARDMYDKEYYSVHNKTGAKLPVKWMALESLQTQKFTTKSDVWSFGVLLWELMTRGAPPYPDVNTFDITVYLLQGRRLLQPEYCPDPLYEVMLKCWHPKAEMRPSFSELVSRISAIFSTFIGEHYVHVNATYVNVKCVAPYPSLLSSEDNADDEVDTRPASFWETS

[22] = Metabolic stability in human liver microsomes assessed as parent compound remaining after 120 mins by LC-MS analysis relative to control; format: ADME, Microsome; details: read-out: Stability
[23] = target: Interleukin-1 receptor-associated kinase 4 (Homo sapiens) (UniProt Q9NWZ3); assay: Inhibition of human recombinant IRAK4 at 1 uM using Ulight-FLGFTYVAP as substrate measured after 90 mins in presence of ATP by LANCE assay relative to control; in short: as §2
[24] = target: Ephrin type-B receptor 4 (Homo sapiens) (UniProt P54760); assay: Inhibition of human recombinant EPHB4 at 1 uM using Ulight-TK peptide as substrate measured after 90 mins in presence of ATP by LANCE assay relative to control; in short: as §2
[25] = target: Vascular endothelial growth factor receptor 2 (Homo sapiens) (UniProt P35968); assay: Inhibition of human recombinant KDR at 1 uM using Ulight-CAGAGAIETDKEYYTVKD as substrate measured after 60 mins in presence of ATP by LANCE assay relative to control; in short: as §2

CCc1nc(-c2ccc(F)cc2)c(-c2ccnc(NC(=O)C3CC3)c2)[nH]1
concentration at 10 min [1]: 850 ng/mL | Ratio [2]: 2.5 | IC50 [3]: 35 to 45.6 nM | inhibition [4]: 51.6% | IC50 [5]: 16 nM | inhibition [6]: 5.58% | inhibition [7]: 4.24% | inhibition [8]: 2.76% | inhibition [9]: 97% | inhibition [10]: -9.7% | Ratio [11]: 1.1 | inhibition [12]: -2.55% | inhibition [13]: 2.06% | inhibition [14]: 10.6% | inhibition at 10 µM [15]: 83.6% | inhibition [16]: -1.98% | remaining at 1 h [17]: 95.2% | inhibition [18]: 2.78% | inhibition [19]: 64.5% | inhibition at 4 h, 10 µM [20]: 43.3% | inhibition [21]: 54.9% | remaining at 2 h [22]: 96.4% | inhibition [23]: 2.96% | inhibition [24]: 94.7% | inhibition [25]: 98.7%

Source: ChEMBL document CHEMBL4393708, “Pyridinylimidazoles as dual glycogen synthase kinase 3β/p38α mitogen-activated protein kinase inhibitors” (Eur J Med Chem, 2019)
